Measurements as given in ChEMBL document CHEMBL1828608, “A chrysin analog exhibited strong inhibitory activities against both PGE2 and NO production” (Eur J Med Chem, 2011).

What was measured:
[1] = target: T1, Prostaglandin G/H synthase 2 (Mus musculus) (UniProt Q05769); assay: Inhibition of COX2-mediated PGE2 production in LPS-induced mouse RAW264.7 cells at 10 uM after 24 hrs by ELISA; assay type: cell-based
T1 sequence (whole entry): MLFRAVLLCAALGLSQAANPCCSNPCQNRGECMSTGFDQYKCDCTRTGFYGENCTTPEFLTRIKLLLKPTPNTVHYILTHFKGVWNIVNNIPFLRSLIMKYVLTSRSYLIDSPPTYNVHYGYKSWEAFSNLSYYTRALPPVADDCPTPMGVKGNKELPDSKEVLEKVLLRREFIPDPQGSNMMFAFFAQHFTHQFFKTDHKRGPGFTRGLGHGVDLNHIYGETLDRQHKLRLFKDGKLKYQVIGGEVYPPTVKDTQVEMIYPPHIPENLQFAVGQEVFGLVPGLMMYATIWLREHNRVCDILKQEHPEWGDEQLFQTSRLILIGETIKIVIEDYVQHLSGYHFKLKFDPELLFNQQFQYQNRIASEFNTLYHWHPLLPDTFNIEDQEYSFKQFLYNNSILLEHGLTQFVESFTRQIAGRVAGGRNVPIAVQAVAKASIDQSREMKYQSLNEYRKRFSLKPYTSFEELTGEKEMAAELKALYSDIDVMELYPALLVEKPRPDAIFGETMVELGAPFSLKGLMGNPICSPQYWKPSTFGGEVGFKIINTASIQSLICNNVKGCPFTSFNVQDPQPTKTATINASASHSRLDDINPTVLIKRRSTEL
In short: (§1)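 RAW 264.7 cells in DMEM with 10% FBS and 1% antibiotics at 37 °C, 5% CO₂, plated at 2 × 10⁵ cells/well and pre-incubated 2 h. Compound and LPS were then added together for 24 h. Medium readouts: for NO, nitrite by Griess reagent at OD 550 nm; for PGE₂, commercial ELISA.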

[2] = target: T2, Nitric oxide synthase, inducible (Mus musculus) (UniProt P29477); assay: Inhibition of iNOS-mediated NO production in LPS-induced mouse RAW264.7 cells at 10 uM after 24 hrs by griess method; assay type: cell-based; in short: as §1
T2 sequence (whole entry): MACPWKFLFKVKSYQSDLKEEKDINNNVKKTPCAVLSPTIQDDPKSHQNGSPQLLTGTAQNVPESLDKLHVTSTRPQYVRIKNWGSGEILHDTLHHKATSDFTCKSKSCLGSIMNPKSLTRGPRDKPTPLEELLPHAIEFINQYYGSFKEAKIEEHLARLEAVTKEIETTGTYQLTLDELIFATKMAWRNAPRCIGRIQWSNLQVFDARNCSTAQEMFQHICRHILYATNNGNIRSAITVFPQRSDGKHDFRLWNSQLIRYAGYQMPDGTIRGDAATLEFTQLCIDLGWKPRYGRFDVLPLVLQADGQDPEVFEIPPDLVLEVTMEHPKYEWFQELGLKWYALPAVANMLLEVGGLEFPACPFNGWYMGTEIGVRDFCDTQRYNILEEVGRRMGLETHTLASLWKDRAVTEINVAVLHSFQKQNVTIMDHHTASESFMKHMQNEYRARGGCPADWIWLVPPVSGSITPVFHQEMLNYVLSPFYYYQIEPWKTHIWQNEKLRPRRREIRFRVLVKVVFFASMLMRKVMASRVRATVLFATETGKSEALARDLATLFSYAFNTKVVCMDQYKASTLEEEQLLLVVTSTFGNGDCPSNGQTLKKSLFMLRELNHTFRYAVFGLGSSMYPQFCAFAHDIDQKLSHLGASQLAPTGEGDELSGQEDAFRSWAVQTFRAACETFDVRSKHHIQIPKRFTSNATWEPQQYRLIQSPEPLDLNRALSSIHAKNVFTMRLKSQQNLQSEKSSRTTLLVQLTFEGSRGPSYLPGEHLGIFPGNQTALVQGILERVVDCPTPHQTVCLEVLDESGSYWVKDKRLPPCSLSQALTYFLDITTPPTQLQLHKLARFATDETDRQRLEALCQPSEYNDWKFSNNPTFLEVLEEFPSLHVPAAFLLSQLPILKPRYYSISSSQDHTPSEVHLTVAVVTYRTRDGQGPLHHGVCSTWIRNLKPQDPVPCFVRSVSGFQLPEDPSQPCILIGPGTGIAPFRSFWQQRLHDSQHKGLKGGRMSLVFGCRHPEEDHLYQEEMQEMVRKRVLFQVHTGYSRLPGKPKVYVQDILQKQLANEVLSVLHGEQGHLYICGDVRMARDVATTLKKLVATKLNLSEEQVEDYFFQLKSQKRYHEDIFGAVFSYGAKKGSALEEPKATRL

[3] = Cytotoxicity against mouse RAW264.7 cells assessed as reduction in cell viability at 10 uM after 24 hrs by MTT assay

inhibition [1] | inhibition [2] | SMILES | reduction in viability at 24 h, 10 µM [3]
92.4% | 29.1% | O=c1cc(-c2ccccc2)oc2c(-c3ccncc3)c(O)cc(O)c12 | < 10%
44.3% | 3.7% | Cc1c(O)cc(O)c2c(=O)cc(-c3ccccc3)oc12 | < 10%

The remaining lines, values behind:

SMILES | inhibition [1] | inhibition [2] | reduction in viability at 24 h, 10 µM [3]
O=c1cc(-c2ccccc2)oc2c(-c3ccsc3)c(O)cc(O)c12 | 31.4% | 7.6% | < 10%
O=c1cc(-c2ccccc2)oc2c(-c3ccoc3)c(O)cc(O)c12 | 26.7% | 8.3% | < 10%
O=c1cc(-c2ccccc2)oc2cc(O)cc(O)c12 | 74% | 8.9% | 
O=c1cc(-c2ccccc2)oc2c(-c3cccnc3)c(O)cc(O)c12 | 48.1% | 16.7% | < 10%
